Data from ChEMBL document CHEMBL1129371, “Bis tertiary amide inhibitors of the HIV-1 protease generated via protein structure-based iterative design” (J Med Chem, 1996).
One block for each compound: values may come before it.

Columns and labels:
[1] = biological target: T1, Human immunodeficiency virus type 1 protease (Human immunodeficiency virus 1, UniProt Q72874); test: Binding affinity against HIV-1 protease
[2] = test system: Human immunodeficiency virus 1; test: Effective dose against inhibition of HIV-1 protease in CEM cells; format: functional; conditions: Human immunodeficiency virus 1, CCRF-CEM; read-out: ED50 (the source's name)
In short: (§1)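 HIV-1-induced killing of CEM-SS cells; cell viability read by MTT tetrazolium metabolism. ED50 = concentration giving 50% inhibition of HIV-1-induced cell death. Run at Southern Research Institute.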

[3] = biological target: T1, Human immunodeficiency virus type 1 protease; test: Compound was tested for binding affinity against HIV protease
CCRF-CEM = test: Antiviral activity againsy HIV-1 in CEM cells; format: functional; conditions: Homo sapiens, read-out: ED50 (the source's name); in short: as §1
[4] = Toxic concentration at which 50% of CEM-SS cells were viable (uninfected with virus) as determined by metabolism of MTT in(uM).; format: toxicity, cell-based; conditions: human, read-out: TC50 (the source's name)
In short: (§2)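 Uninfected CEM-SS cells; viability read by MTT metabolism. TC50 = concentration giving 50% reduction in number of viable cells; reported in μM.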

[5] = Pharmacokinetic parameter Cmax determined after oral administration of 50 mg/kg to rat; format: ADME, organism-based; parameters: dose 50 mg/kg, route oral; conditions: in vivo
[6] = Maximal concentration in monkey plasma after 25 mg/kg oral dose; format: ADME, organism-based; parameters: dose 25 mg/kg, route oral; conditions: simiiformes
[7] = Pharmacokinetic parameter half life determined after oral administration of 15 mg/kg to dog; format: ADME, organism-based, Canis lupus familiaris; parameters: dose 15 mg/kg, route oral; conditions: in vivo
[8] = Pharmacokinetic parameter Cmax determined after oral administration of 15 mg/kg to dog; conditions: in vivo
[9] = Fraction of compound bio available orally in rat at dosage 50(mg/kg) by po administration; format: ADME, organism-based; conditions: in vivo
[10] = Pharmacokinetic parameter half life determined after intravenous administration of 50 mg/kg to rat; format: ADME, organism-based; parameters: dose 50 mg/kg, route intravenous; conditions: in vivo
[11] = Pharmacokinetic parameter Cmax determined after intravenous administration of 50 mg/kg to rat; format: ADME, organism-based; parameters: dose 50 mg/kg, route intravenous; conditions: in vivo
Rattus norvegicus = test: Fraction of compound bio available orally in rat at dosage 50(mg/kg) by po administration.; conditions: in vivo
[12] = Pharmacokinetic parameter Cmax determined after intravenous administration of 60 mg/kg to rat; format: ADME, organism-based; parameters: dose 60 mg/kg, route intravenous; conditions: in vivo
[13] = Pharmacokinetic parameter half life determined after intravenous administration of 60 mg/kg to rat; format: ADME, organism-based; parameters: dose 60 mg/kg, route intravenous; conditions: in vivo
[14] = Pharmacokinetic parameter Cmax determined after intravenous administration of 25 mg/kg to monkey; format: ADME, organism-based; parameters: dose 25 mg/kg, route intravenous; conditions: simiiformes, in vivo
[15] = Pharmacokinetic parameter Cmax determined after peroral administration of 50 mg/kg to rat; format: ADME, organism-based; parameters: dose 50 mg/kg, route oral; conditions: in vivo, po
[16] = Fraction of compound bio available orally in dog at dosage 15(mg/kg) by po administration.; format: ADME, organism-based, Canis lupus familiaris; conditions: in vivo
[17] = Pharmacokinetic parameter Cmax determined after oral administration of 30 mg/kg abd antacid (CaCO3 dosed orally 10 min prior to and 60 min postdosing) to dog; conditions: in vivo
[18] = Pharmacokinetic parameter half life determined after peroral administration of 25 mg/kg to monkey; format: ADME, organism-based; parameters: dose 25 mg/kg, route oral; conditions: simiiformes, in vivo, po
[19] = Pharmacokinetic parameter Cmax determined after peroral administration of 25 mg/kg to monkey; format: ADME, organism-based; parameters: dose 25 mg/kg, route oral; conditions: simiiformes, in vivo, po
[20] = Pharmacokinetic parameter half life determined after intravenous administration of 25 mg/kg to monkey; format: ADME, organism-based; parameters: dose 25 mg/kg, route intravenous; conditions: simiiformes, in vivo
[21] = Pharmacokinetic parameter half life determined after peroral administration of 30 mg/kg abd antacid (CaCO3 dosed orally 10 min prior to and 60 min postdosing) to dog; conditions: in vivo, po
[22] = Oral bioavailability in rat (dose 50 mg/kg); format: ADME, organism-based; conditions: in vivo
[23] = Pharmacokinetic parameter half life determined after intravenous administration of 15 mg/kg to dog; format: ADME, organism-based, Canis lupus familiaris; parameters: dose 15 mg/kg, route intravenous; conditions: in vivo
[24] = Pharmacokinetic parameter Cmax determined after oral administration of 30 mg/kg to dog; conditions: in vivo
[25] = Fraction of compound bio available orally in dog at dosage 30(mg/kg) by po administration.; format: ADME, organism-based, Canis lupus familiaris; conditions: in vivo
[26] = Fraction of compound bio available orally in monkey at dosage 25(mg/kg) by po administration.; conditions: primates, in vivo
[27] = Toxic concentration at which 50% of CEM-SS cells were viable (uninfected with virus) as determined by metabolism of MTT; format: toxicity, cell-based; conditions: human, read-out: TC50 (the source's name); in short: as §2

Structure (SMILES): CCC1(N(CCO)C(=O)c2ccccc2CCC(O)Cc2ccc(C)cc2C(=O)N(CCO)C(C)(C)C2CCOCC2)CCCC1 (stereo not drawn)
Ki [1]: 35 nM
EC50 [2]: 1110 nM

Structure (SMILES): CCN(C(=O)c1ccccc1CC(O)CCc1ccccc1C(=O)N(CCO)C1(CC)CCCC1)C(C)(C)c1ccccc1 (stereo not drawn)
Ki [1]: 51 nM
EC50 [2]: 1700 nM

Structure (SMILES): CCC1(N(CCO)C(=O)c2ccccc2CCC(O)Cc2ccc(C)cc2C(=O)N(CC2COC(C)(C)OC2)C(C)(C)c2ccccc2)CCCC1 (stereo not drawn)
Ki [3]: 4 nM
EC50 (CCRF-CEM): 590 nM

Structure (SMILES): CC(C)(C)NC(=O)c1ccccc1CCC(O)Cc1ccccc1C(=O)NC(C)(C)C (stereo not drawn)
Ki [1]: 20000 nM

EC50 [2]: 36000 nM
Structure (SMILES): CC(C)(C)N(CCO)C(=O)c1ccccc1CCC(O)Cc1ccccc1C(=O)N(CCO)C(C)(C)C (stereo not drawn)
CC50 [4]: > 150000 nM

Structure (SMILES): Cc1ccc(CC(O)CCc2ccccc2C(=O)N(CCO)C(C)(C)c2ccccc2)c(C(=O)N(CCO)C(C)(C)c2ccccc2)c1 (stereo not drawn)
Cmax [5]: 1200 ng/mL
Cmax [6]: 860 ng/mL
half-life [7]: 2.07 h
Ki [1]: 18 nM
Cmax [8]: 390 ng/mL
bioavailability [9]: 34%
half-life [10]: 0.5 h
EC50 [2]: 810 nM
Cmax [11]: 88900 ng/mL

Structure (SMILES): CCC1(N(CCO)C(=O)c2ccccc2CCC(O)Cc2ccc(C)cc2C(=O)N(CCO)C2(c3ccccc3)CCCC2)CCCC1 (stereo not drawn)
Ki [1]: 0.4 nM
EC50 [2]: 790 nM

Ki [1]: 90 nM
EC50 [2]: 3400 nM
Structure (SMILES): CC(C)(C)N(CCO)C(=O)c1ccccc1CCC(O)Cc1ccccc1C(=O)N(CCO)C(C)(C)c1ccccc1 (stereo not drawn)
CC50 [4]: > 150000 nM

Structure (SMILES): CCC1(N(CCO)C(=O)c2ccccc2CCC(O)Cc2ccc(C)cc2C(=O)N(CCO)C(C)(C)c2ccc(OCc3cccnc3)cc2)CCCC1 (stereo not drawn)
Cmax [5]: 860 ng/mL
bioavailability (Rattus norvegicus): 5%
Cmax [12]: 87200 ng/mL
Ki [1]: 2 nM
half-life [13]: 1 h
EC50 [2]: 650 nM

Structure (SMILES): CCC1(N(CCO)C(=O)c2ccccc2CCC(O)Cc2ccc(C)cc2C(=O)N(CCO)C(C)(C)c2ccccc2)CCCC1 (stereo not drawn)
Cmax [14]: 18300 ng/mL
Cmax [15]: 2780 ng/mL
bioavailability [16]: 3%
Cmax [17]: 3260 ng/mL
half-life [18]: 1.07 h
Cmax [19]: 1910 ng/mL
Ki [1]: 8 nM
half-life [10]: 1.3 h
EC50 [2]: 780 nM
half-life [20]: 1.08 h
half-life [21]: 0.52 h
Cmax [11]: 88400 ng/mL
bioavailability [22]: 39%
half-life [23]: 0.24 h
Cmax [24]: 690 ng/mL
bioavailability [25]: 33%
bioavailability [26]: 32%
CC50 [4]: 103000 nM

Structure (SMILES): Cc1ccc(CC(O)CCc2ccccc2C(=O)N(CCO)C(C)(C)C)c(C(=O)N(CCO)C(C)(C)c2ccccc2)c1 (stereo not drawn)
Ki [1]: 63 nM
EC50 [2]: 4200 nM

EC50 [2]: 20 nM
Structure (SMILES): CC(C)(C)NC(=O)c1ccccc1C[C@@H](O)[C@H](Cc1ccccc1)NC(=O)[C@H](CC(N)=O)NC(=O)c1cnc2ccccc2c1
CC50 [27]: 122000 nM

Structure (SMILES): CC(C)(C)N(CCO)C(=O)c1ccccc1CCC(O)Cc1ccccc1C(=O)N(CCO)C(C)(C)c1ccc2ccccc2c1 (stereo not drawn)
Ki [1]: 145 nM
EC50 [2]: 7200 nM
